Screens deposited in PubChem by several laboratories.
Most compounds without a hit are left out; they make up all but 4.1% or so of the library.
Cl transport mod: KCC2 (human) Cl- transport modulation; AID 1456; B-score of Tl+ flux slope (higher = more flux/activation; lower = inhibition) at 10 µM; KCC2 cells, thallium flux FluoZin-2 fluorescence; hit rate 2.2% among 190,000; Q9H2X9;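 active means thallium flux slope and its plate-corrected score both differing from the plate sample mean at a set confidence after two filtering rounds, in either direction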;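 further: slope of fluorescence scaled to starting intensity during 10 to 20 s after thallium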
Target sequence (Q9H2X9 whole entry, looked up): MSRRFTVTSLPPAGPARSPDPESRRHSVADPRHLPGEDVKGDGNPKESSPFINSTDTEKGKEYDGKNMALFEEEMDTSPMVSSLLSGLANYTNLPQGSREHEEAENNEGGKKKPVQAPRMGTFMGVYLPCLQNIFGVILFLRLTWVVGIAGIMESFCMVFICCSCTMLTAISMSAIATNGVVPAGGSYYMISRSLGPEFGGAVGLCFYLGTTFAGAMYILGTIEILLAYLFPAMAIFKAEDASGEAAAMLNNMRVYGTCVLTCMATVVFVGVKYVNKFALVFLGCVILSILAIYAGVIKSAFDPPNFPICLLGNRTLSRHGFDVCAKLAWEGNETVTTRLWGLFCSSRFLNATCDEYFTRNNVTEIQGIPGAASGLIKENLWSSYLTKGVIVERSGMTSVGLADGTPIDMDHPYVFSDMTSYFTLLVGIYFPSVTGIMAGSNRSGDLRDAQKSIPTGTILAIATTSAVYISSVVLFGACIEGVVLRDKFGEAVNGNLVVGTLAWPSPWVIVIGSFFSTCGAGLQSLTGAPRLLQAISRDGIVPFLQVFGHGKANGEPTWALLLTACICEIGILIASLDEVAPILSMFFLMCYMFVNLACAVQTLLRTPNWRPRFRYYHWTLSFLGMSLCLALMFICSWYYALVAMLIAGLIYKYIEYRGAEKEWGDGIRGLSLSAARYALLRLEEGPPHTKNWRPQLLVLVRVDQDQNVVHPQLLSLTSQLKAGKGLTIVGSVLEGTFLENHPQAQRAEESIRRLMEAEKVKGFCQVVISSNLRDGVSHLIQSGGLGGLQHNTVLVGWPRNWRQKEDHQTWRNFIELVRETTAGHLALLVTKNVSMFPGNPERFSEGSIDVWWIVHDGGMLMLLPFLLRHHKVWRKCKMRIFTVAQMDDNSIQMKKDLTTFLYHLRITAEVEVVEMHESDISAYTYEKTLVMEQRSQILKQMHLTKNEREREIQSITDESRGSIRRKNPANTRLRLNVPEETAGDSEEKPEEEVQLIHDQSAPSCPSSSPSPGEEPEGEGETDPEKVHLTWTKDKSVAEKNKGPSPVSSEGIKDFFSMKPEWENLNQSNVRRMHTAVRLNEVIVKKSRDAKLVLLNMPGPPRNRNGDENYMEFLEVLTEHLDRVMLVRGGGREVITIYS
Autophagy mod: alters autophagy in cells. MEF GFP-LC3 puncta imaging; test concentration mostly 10 µM. hit rate 0.98% among 190,000. AID 463193. calls only at 10 µM (by protocol);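 active means percentage of spot-positive cells more than 3 SD above its plate mean, without a fluorescence outlier flag or 80% toxicity; inconclusive means no clear call, values can overlap the other calls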;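 further: spot-positive cell cutoff set from DMSO-treated cells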
ROMK mod: modulates human ROMK potassium channel activity; hit rate 2% among 130,000; B-score at 10 µM; Tet-inducible ROMK, thallium flux fluorescence; actives lie on both sides;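 active means signal ratio slope over the read window, or its plate-corrected B-score, at least 3 SD from the plate mean, either direction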;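 further: B-score of the F/F0 ratio slope over 7 to 12 s after thallium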
Dynein transport: blocks dynein driven cargo transport along microtubules. z-score, hits read low. AID 1381. 3617.4 mouse cells, GR-EGFP nuclear translocation imaging; test concentration mostly 20 µM; stimulated with dexamethasone, 1 µM; stronger effect = lower value. hit rate 0.47% among 220,000;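 active means plate z-score of nuclear minus cytoplasmic receptor signal below a set negative limit, without overly bright fluorescence or cell loss, cut at about -3.5 in these data, passing the limit was not always enough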;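 further: z-score of nuclear minus cytoplasmic ring GR-EGFP intensity difference per well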
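Medium: Induction medium lacking tetracycline, stripped serum | Probe or stimulus: 1.0 µM final dexamethasone stimulus | Schedule: 48 h induction, then 1 h compound, then 30 min agonist, 37 °C | Signal: Automated 10x imaging of fixed Hoechst-stained cells | Evaluation: Per-cell GR-EGFP intensity, nucleus versus surrounding cytoplasmic ring, well-averaged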
Redox H2O2 prof: compounds producing H2O2 with reducing agent – biochemical, NIH compound library profiling, artefact control for MLSCN library redox annotation, primary screen. DTT-dependent redox cycling H2O2, phenol red/HRP absorbance; 100% = 100 µM peroxide control, 0% = buffer. activation, % at 10 µM. hit rate 0.03% among 200,000;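 active means activation of at least 50% relative to the plate's high and low controls in the primary single-dose screen; inactive means activation below 50%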;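 further: compound incubated with DTT at 0.8 mM final as the reducing agent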
KCC2 secondary: KCC2 (human) modulation, secondary assay | normalised thallium flux (F/F0 slope) at 10 µM | hit rate 15% among 3,700 | shares compounds with Cl transport mod | HEK293-KCC2, thallium flux, FluoZin2 fluorescence; stronger effect = higher value;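 active means thallium flux slope above the same plate's solvent-only control mean plus 3 SD; inconclusive means the two replicate wells disagree; inactive means no significant difference from solvent-only control wells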
KCC2 bumet counter: thallium flux despite bumetanide block in KCC2 cells, secondary assay 3. AID 1714. shares compounds with Cl transport mod. normalized thallium flux at 10 µM. hit rate 49% among 3,700. HEK293-KCC2 + bumetanide/ouabain, thallium flux FluoZin2; stronger effect = higher value;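 active means thallium entry rate above the same plate's blocked-transporter control wells by more than 3 SD; inconclusive means the two repeat wells disagree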;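 further: raw slope of fluorescence over initial fluorescence between 10 and 20 s after thallium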
KCC2 sec2: confirmation of human KCC2 transport modulators. shares compounds with Cl transport mod. HEK293-KCC2, thallium flux FluoZin2 fluorescence; actives lie on both sides; F/F0 rise rate, 10–20 s post-thallium. normalized thallium flux at 10 µM. hit rate 23% among 3,700. AID 1715;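 active means thallium flux slope more than 3 SD above or below the plate's solvent-only control mean, mostly below; inconclusive means the two repeat wells disagreed; inactive means no significant shift from solvent-only controls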;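 further: raw slope with 0.1% DMSO as baseline and bumetanide as block control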
HEK counter1: acts in parental HEK cells, KCC2 counter-screen | AID 1716 | shares compounds with Cl transport mod | thallium flux rate (normalised fluorescence) at 10 µM | HEK293 parental cells, thallium flux FluoZin2, ouabain; baseline-ratio fluorescence slope, 10–20 s after thallium | hit rate 46% among 3,700;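 active means thallium flux rate significantly above the same plate's solvent-only control wells, beyond their mean plus 3 SD; inconclusive means the two replicate wells gave conflicting results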
KCC2 ouabain: confirmation of human KCC2 modulators with ouabain | hit rate 48% among 3,700 | HEK293-KCC2, thallium flux FluoZin2 fluorescence; bidirectional: low = inhibitor, high = activator | AID 1717 | raw Tl+ flux slope (below DMSO = inhibition, above = activation) at 10 µM | shares compounds with Cl transport mod;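 active means thallium flux slope beyond 3 SD from same-plate DMSO control mean in most replicates, usually higher, sometimes lower; inconclusive means repeat tests gave conflicting results; inactive means no significant difference from controls in most replicates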;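 further: slope of initial-normalized fluorescence between seconds 10 and 20 after thallium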
HEK293 Tl flux2: counter-screen for KCC2 modulators: effect in parental HEK293 cells; hit rate 33% among 3,700; shares compounds with Cl transport mod; thallium flux slope at 10 µM; thallium flux FluoZin-2 fluorescence slope; AID 1718;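 active means thallium flux slope above the same plate's solvent-control mean plus 3 SD in both duplicate wells; inconclusive means duplicate wells that disagreed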;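 further: run without ouabain in cells lacking the KCC2 cotransporter; slope of fluorescence scaled to its starting value between 10 and 20 s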
* = called active by the depositor; i = inactive; ? = inconclusive; nt = not tested or not shown.

SMILES | Cl transport mod | Autophagy mod | ROMK mod | Dynein transport | Redox H2O2 prof | KCC2 secondary | KCC2 bumet counter | KCC2 sec2 | HEK counter1 | KCC2 ouabain | HEK293 Tl flux2
Cc1cc(C(=O)COc2ccc3ccc(=O)oc3c2)c(C)n1C | -0.0065 | i | -0.053 | -0.26 | -2 | nt | nt | nt | nt | nt | nt
COc1cc(S(=O)(=O)NCCN2CCOCC2)c(OC)cc1Cl | 0.71 | i | -0.0056 | -0.18 | 1 | nt | nt | nt | nt | nt | nt
Cc1ccc(-c2csc3ncnc(SCC(N)=O)c23)cc1 | 7.9* | i | 1.4 | 0.69 | 0 | 0.018* | 0.06* | 0.038 | ? | 0.05* | ?
O=S(=O)(c1cccs1)N1CN(C2CCCCC2)c2nc3ccccc3nc21 | -1.8 | nt | nt | 0.049 | nt | nt | nt | nt | nt | nt | nt
O=C(CC(C(=O)N1CCc2ccccc21)n1ccnc1)N1CCc2ccccc2C1 (stereo unspecified) | -6.2* | i | nt | -0.87 | 2 | ? | 0.0049 | 0.024* | 0.0069 | ? | 0.01
CC(C)(CN1CCN(c2ccccc2)CC1)NS(=O)(=O)c1ccccc1 | 0.23 | nt | nt | 0.33 | nt | nt | nt | nt | nt | nt | nt
O=C(NC(=S)Nc1cccc(F)c1)c1cccc([N+](=O)[O-])c1 | 151* | nt | nt | -0.65 | nt | 0.031* | 0.15* | ? | 0.071* | 0.085* | 0.019*
O=S(=O)(Nc1nc2ccccc2nc1NCc1ccco1)c1ccc(F)cc1 | -2.4 | nt | nt | 0.44 | nt | nt | nt | nt | nt | nt | nt
c1ccc(-n2c(-c3ccncc3)nnc2-c2ccco2)cc1 | nt | i | nt | -0.57 | 0 | 0.017 | 0.0048 | 0.029 | 0.007 | 0.016 | 0.011
Cc1ccc(/C=N\Nc2nc3ccc(Cl)cc3[nH]2)o1 | 4.8* | i | -0.098 | -0.49 | 2 | 0.0071 | 0.0043 | 0.031 | ? | 0.019 | 0.012
CCCCc1nnc(NC(=O)COc2ccc3c(C)cc(=O)oc3c2)s1 | 0.28 | nt | nt | 0.85 | nt | nt | nt | nt | nt | nt | nt
COc1cccc(/C=c2\s/c(=C/C(=O)c3ccc(C)cc3)[nH]c2=O)c1OC | 4.7* | i | nt | -0.37 | 0 | 0.0055 | ? | 0.035 | 0.011* | 0.026* | ?
C/C(=N\NC(=O)c1cccc(Cl)c1)C1C(=O)c2ccccc2C1=O | -3.7* | i | -1.4 | -0.89 | 0 | 0.0069 | 0.0095* | 0.027 | 0.0074 | ? | 0.0089
CC(C)(C)C(=O)Nc1cccc(OC(F)(F)C(F)Cl)c1 (stereo unspecified) | 0.038 | i | 1.1 | -0.12 | 0 | nt | nt | nt | nt | nt | nt
Oc1[nH]c2ccccc2c1/C=N/c1nccs1 | 15* | i | nt | -0.45 | 0 | 0.013* | 0.023* | 0.035 | ? | ? | ?
Brc1ccc(CSc2nnc(-c3ccccn3)n2Cc2ccco2)cc1 | nt | i | 0.027 | -0.91 | 0 | 0.0081 | ? | ? | 0.0045* | ? | 0.0073*
O=C(OCC#CCSc1nnc(-c2cccc3ccccc23)o1)c1cccs1 | nt | i | -1.2 | 0.076 | -4 | nt | nt | nt | nt | nt | nt
CCOc1ccc(N=C2NC(=O)SC2CC(=O)OC)cc1 (stereo unspecified) | -1.2 | nt | nt | 0.39 | nt | nt | nt | nt | nt | nt | nt
C=CCn1c(O)c(N=NC(=S)Nc2ccccc2F)c2ccccc21 | 107* | i | 0.55 | 0.66 | 0 | 0.036* | 0.14* | 0.05* | ? | 0.089* | 0.028*
CCOC(=O)N1CCN(C(=S)NC(=O)C23CC4CC(CC(C4)C2)C3)CC1 | 5.9* | i | 0.038 | -0.76 | -1 | 0.01 | 0.03* | 0.037 | 0.012* | ? | 0.011
CSc1nsc(N/N=C/c2ccc3c(c2)OCO3)c1C#N | 8.2* | i | -0.21 | 0.66 | -1 | 0.0095 | 0.0068 | 0.035 | 0.0043 | 0.02 | 0.012
CCc1nnc(NC(=O)CSc2ncnc3scc(-c4ccc(C)cc4)c23)s1 | 2.1 | i | nt | 0.99 | -5 | nt | nt | nt | nt | nt | nt
COc1ccccc1CNc1ccc(CNc2ncn[nH]2)cc1 | 0.63 | i | -1.1 | 0.37 | -1 | nt | nt | nt | nt | nt | nt
CN(C(=O)CSc1nc2ccccc2n1CCc1ccccc1)C1CCS(=O)(=O)C1 (stereo unspecified) | 9.5* | i | nt | -0.12 | -1 | 0.0072 | 0.015* | 0.031 | 0.011* | ? | 0.014*
COc1cccc(CNC(=O)CSc2ccc(-c3cccs3)nn2)c1 | -3.2* | i | 0.18 | -1.3 | 1 | 0.015 | 0.0053 | ? | 0.0072 | 0.014 | 0.01
SMILES | Cl transport mod | Autophagy mod | ROMK mod | Dynein transport | Redox H2O2 prof | KCC2 secondary | KCC2 bumet counter | KCC2 sec2 | HEK counter1 | KCC2 ouabain | HEK293 Tl flux2
O=C1CC2c3ccccc3C1C1C(=O)N(CCO)C(=O)C21 (stereo unspecified) | 0.14 | i | 0.34 | -0.55 | 0 | nt | nt | nt | nt | nt | nt
c1ccc2c(c1)c1ccccc1n2CN1CCOCC1 | -0.37 | i | nt | 0.97 | 1 | nt | nt | nt | nt | nt | nt
CCCCCCc1cc2cc(C(=O)Nc3cccc(OC)c3)c(=O)oc2cc1O | 0.071 | i | -0.36 | 0.025 | 0 | nt | nt | nt | nt | nt | nt
CC1(C)CC(C)(O)N(Cc2ccccc2)C(=S)N1 (stereo unspecified) | 0.024 | i | nt | -0.59 | 0 | nt | nt | nt | nt | nt | nt
C/C(Cl)=C\Cn1c(O)c(N=NC(N)=S)c2ccccc21 | 42* | i | 1.3 | -0.41 | 0 | ? | 0.06* | 0.062* | 0.047* | 0.058* | 0.045*
COc1ccc(SC[C@H](CC(C)C)N2CCN(CCc3ccccc3)CCC2=O)cc1 | -4.6* | nt | nt | 0.15 | nt | 0.0061 | 0.0036 | ? | 0.0058* | 0.013* | 0.0087
COc1ccccc1CNC(=O)CSc1ccc(-c2cccs2)nn1 | -4.3* | i | -0.074 | 0.65 | 1 | 0.0063 | 0.0057 | 0.033 | 0.0041 | 0.015* | 0.011
Cc1c(Nc2nc(-c3ccc(Cl)cc3)cs2)c(=O)n(-c2ccccc2)n1C | -4.5* | i | nt | 0.45 | 0 | 0.0065 | 0.0052 | 0.024* | 0.0058* | 0.014* | ?
Cc1cccc(NC(=S)N/N=C(\c2ccccc2)C(C)C)c1 | 33* | i | -0.14 | 1.4 | 0 | 0.0059 | 0.06* | 0.05* | 0.04* | 0.055* | 0.036*
O=C1c2ccccc2C(Nc2ccc(S(=O)(=O)N3CCCCCC3)cc2)N1Cc1ccco1 (stereo unspecified) | -5.5* | i | nt | 0.53 | -3 | 0.0088 | 0.0052 | 0.033 | 0.007 | 0.016* | 0.01
Cc1c(NC2=C(Cl)C(=O)N(c3ccccc3)C2=O)c(=O)n(-c2ccccc2)n1C | -4.4* | i | 0.87 | -1.6 | 1 | ? | 0.0069 | 0.035 | 0.0045 | 0.021 | 0.011
